In ChEMBL document CHEMBL2413065, “Design and synthesis of bicyclic heterocycles as potent γ-secretase modulators” (Bioorg Med Chem Lett, 2013):
Blank lines part the entries; values can stand above or below the molecule they belong to. Active and inactive are the calls of the source. The calls are words filed in the database; no cut-off is given here.

Assays:
Gamma-secretase [1] = experiment: Modulation of gamma-secretase (unknown origin) assessed as reduction of amyloid beta 42 level; assay type: protein-complex assay, Homo sapiens
[2] = target: Voltage-gated inwardly rectifying potassium channel KCNH2 (Homo sapiens, UniProt Q12809); experiment: Binding affinity to human ERG
Voltage-gated inwardly rectifying potassium channel KCNH2, sequence (Q12809 whole entry): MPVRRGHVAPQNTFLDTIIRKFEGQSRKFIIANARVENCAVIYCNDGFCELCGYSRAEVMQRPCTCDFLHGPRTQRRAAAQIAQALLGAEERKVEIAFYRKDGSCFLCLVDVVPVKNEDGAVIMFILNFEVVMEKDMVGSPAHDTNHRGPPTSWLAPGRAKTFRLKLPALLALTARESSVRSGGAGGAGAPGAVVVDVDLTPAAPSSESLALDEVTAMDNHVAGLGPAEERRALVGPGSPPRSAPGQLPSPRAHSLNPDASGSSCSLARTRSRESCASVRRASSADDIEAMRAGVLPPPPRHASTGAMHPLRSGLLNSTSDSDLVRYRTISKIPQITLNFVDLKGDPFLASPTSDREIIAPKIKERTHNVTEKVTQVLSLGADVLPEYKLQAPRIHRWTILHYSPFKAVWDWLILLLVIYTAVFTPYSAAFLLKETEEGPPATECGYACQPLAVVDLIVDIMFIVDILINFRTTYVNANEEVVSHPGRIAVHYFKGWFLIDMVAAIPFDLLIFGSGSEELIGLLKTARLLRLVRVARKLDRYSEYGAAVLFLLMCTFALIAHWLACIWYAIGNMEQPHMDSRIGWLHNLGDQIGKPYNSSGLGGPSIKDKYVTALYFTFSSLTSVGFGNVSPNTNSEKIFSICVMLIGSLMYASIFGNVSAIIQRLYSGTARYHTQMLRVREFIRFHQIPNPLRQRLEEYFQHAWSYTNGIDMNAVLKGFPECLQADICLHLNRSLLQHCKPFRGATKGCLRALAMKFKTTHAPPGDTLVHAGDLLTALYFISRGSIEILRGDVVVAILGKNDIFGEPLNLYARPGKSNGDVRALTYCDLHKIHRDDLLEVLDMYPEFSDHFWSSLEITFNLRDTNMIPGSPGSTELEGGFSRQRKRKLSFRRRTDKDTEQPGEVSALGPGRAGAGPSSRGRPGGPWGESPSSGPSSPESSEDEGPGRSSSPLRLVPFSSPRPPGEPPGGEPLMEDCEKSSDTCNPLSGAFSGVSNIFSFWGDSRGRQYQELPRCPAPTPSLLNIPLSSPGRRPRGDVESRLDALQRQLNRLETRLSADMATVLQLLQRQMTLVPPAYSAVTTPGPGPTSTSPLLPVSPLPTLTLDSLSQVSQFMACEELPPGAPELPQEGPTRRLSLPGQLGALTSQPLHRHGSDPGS

Mus musculus [3] = experiment: Antialzheimer activity in mouse assessed as reduction of total amyloid beta level at 30 mg/kg, po after 4 hrs by ELISA; assay type: functional
Summary of the method: (§1)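 Mice dosed orally at 30 mg/kg, n = 6. Brain Aβ peptides were measured by ELISA 4 h after dosing. Values are given as % change versus untreated animals.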

[4] = Ratio of drug level in brain to plasma in mouse at 30 mg/kg, po after 4 hrs; assay type: ADME, organism-based; parameters: dose 30 mg/kg, route oral; conditions: read-out: BPR
Summary of the method: (§2)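 Mice received 30 mg/kg orally. Plasma and brain were sampled at 4 h and analysed for compound by a qualified research LC-MS/MS method. The brain/plasma ratio was calculated from the two concentrations.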

[5] = Drug level in mouse brain at 30 mg/kg, po after 4 hrs; assay type: ADME, organism-based; parameters: dose 30 mg/kg, route oral; conditions: read-out: Drug uptake; summary of the method: as §2
Mus musculus [6] = experiment: Antialzheimer activity in mouse assessed as reduction of amyloid beta-42 level at 30 mg/kg, po after 4 hrs by ELISA; assay type: functional; summary of the method: as §1
[7] = Plasma concentration in mouse at 30 mg/kg, po after 4 hrs; assay type: ADME, organism-based; parameters: dose 30 mg/kg, route oral; summary of the method: as §2
Gamma-secretase [8] = experiment: Modulation of gamma-secretase (unknown origin); assay type: protein-complex assay, Homo sapiens
Canis familiaris [9] = experiment: Antialzheimer activity in dog assessed as reduction of amyloid beta 42 level in cerebrospinal fluid at 20 mg/kg, po after 8 hrs by ELISA; assay type: functional; conditions: Canis lupus familiaris
Summary of the method: (§3)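 Dogs received 20 mg/kg orally. CSF Aβ42 and Aβ38 were measured 8 h after dosing and expressed as % change.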

Cytochrome P450 3A4 = Cytochrome P450 3A4 (Homo sapiens, UniProt P08684); experiment: Inhibition of CYP3A4 (unknown origin)
Cytochrome P450 3A4, sequence (P08684 whole entry): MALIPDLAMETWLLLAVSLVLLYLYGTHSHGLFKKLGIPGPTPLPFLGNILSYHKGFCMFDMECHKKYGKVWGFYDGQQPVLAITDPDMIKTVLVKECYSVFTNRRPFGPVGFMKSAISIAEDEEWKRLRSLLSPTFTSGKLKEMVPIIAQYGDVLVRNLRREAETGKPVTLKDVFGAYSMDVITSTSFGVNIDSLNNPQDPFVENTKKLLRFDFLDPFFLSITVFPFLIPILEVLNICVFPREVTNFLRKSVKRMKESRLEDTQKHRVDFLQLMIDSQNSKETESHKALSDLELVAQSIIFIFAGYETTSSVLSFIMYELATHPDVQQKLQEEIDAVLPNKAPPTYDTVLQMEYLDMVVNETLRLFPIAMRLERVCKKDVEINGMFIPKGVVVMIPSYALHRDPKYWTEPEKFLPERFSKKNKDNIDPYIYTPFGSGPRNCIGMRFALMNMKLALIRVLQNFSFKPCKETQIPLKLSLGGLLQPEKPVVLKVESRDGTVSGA

[10] = Fraction unbound in human plasma; assay type: ADME, cell-free
Summary of the method: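 Unbound fraction in human plasma, determined as binding to human plasma proteins.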

[11] = Drug metabolism in mouse liver microsomes at 1 uM after 15 mins; assay type: ADME, Microsome; conditions: read-out: Drug metabolism
Summary of the method: (§4)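 Compound at 1 μM was incubated with human or mouse liver microsomes for 15 min. The value is the % of compound metabolized.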

Cytochrome P450 2C19 = Cytochrome P450 2C19 (Homo sapiens, UniProt P33261); experiment: Inhibition of CYP2C19 (unknown origin)
Cytochrome P450 2C19, sequence (P33261 whole entry): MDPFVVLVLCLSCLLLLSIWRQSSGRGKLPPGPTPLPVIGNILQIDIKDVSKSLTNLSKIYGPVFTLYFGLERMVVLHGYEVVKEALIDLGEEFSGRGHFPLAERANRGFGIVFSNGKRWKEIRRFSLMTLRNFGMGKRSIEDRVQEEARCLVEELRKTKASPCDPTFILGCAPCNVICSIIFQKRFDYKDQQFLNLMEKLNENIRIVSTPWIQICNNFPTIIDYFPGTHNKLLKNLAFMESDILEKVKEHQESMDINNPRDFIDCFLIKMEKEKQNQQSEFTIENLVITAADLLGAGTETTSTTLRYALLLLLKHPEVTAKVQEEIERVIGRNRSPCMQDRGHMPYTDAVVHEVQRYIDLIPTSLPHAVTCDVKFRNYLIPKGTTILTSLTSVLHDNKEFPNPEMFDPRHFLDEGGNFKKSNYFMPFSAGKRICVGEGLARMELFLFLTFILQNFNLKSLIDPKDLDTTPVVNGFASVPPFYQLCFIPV

Canis familiaris [12] = experiment: Hepatotoxicity in dog assessed as effect on bilirubin and alanine transaminase level at 20 mg/kg, po; assay type: toxicity, organism-based, Canis lupus familiaris; parameters: dose 20 mg/kg, route oral; conditions: in vivo
Mus musculus [13] = experiment: Effect in mouse assessed as increase of amyloid beta 38 level at 30 mg/kg, po after 4 hrs by ELISA
Cytochrome P450 2D6 = Cytochrome P450 2D6 (Homo sapiens, UniProt P10635); experiment: Inhibition of CYP2D6 (unknown origin)
Cytochrome P450 2D6, sequence (P10635 whole entry): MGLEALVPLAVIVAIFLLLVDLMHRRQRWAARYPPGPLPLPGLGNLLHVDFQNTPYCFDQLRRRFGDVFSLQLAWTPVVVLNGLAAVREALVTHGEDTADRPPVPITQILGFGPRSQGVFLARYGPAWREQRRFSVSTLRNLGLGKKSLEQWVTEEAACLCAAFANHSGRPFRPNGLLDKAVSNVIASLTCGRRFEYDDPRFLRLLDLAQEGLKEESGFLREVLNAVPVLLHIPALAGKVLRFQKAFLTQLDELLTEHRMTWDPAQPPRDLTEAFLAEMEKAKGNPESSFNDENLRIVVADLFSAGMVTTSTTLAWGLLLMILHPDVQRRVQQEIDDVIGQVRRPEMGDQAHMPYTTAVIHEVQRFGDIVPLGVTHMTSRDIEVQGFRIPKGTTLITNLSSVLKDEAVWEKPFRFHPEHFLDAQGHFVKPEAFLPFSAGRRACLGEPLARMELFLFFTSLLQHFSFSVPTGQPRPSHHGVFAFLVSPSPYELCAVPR

[14] = Plasma concentration in dog at 20 mg/kg, po after 8 hrs; assay type: ADME, organism-based, Canis lupus familiaris; parameters: dose 20 mg/kg, route oral
Summary of the method: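 Dogs received 20 mg/kg orally. Plasma compound concentration was measured at 8 h and reported in ng/mL and μM.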

Cytochrome P450 2C9 = Cytochrome P450 2C9 (Homo sapiens, UniProt P11712); experiment: Inhibition of CYP2C9 (unknown origin)
Cytochrome P450 2C9, sequence (P11712 whole entry): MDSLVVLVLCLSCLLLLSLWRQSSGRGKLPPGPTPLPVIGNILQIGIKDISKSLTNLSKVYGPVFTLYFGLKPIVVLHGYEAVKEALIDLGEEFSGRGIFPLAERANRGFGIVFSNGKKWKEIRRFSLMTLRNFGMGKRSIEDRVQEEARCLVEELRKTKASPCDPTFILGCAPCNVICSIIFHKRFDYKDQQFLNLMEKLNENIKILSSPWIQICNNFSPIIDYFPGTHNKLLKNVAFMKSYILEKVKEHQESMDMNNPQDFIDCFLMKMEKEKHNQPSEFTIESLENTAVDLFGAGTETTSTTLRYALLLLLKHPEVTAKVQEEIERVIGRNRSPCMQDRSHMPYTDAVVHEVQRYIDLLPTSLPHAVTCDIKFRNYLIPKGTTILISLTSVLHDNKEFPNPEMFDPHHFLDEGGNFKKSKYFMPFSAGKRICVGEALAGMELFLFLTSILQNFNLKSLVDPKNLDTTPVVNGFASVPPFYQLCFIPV

[15] = Fraction unbound in rat brain; assay type: ADME, tissue-based
Summary of the method: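 Unbound fraction in rat brain tissue, expressed as %.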

Canis familiaris [16] = experiment: Antialzheimer activity in dog assessed as increase of amyloid beta 38 level in cerebrospinal fluid at 20 mg/kg, po after 8 hrs by ELISA; assay type: functional, Canis lupus familiaris; summary of the method: as §3
[17] = Drug metabolism in human liver microsomes at 1 uM after 15 mins; assay type: ADME, Microsome; conditions: read-out: Drug metabolism; summary of the method: as §4
hERG (KCNH2) = hERG (KCNH2) (Homo sapiens, UniProt Q12809); experiment: Inhibition of human ERG at 3 uM by Patch-Xpress assay
hERG (KCNH2), sequence (Q12809 whole entry): as the sequence (Q12809 whole entry) above

Cytochrome P450 1A2 = target: T1, Cytochrome P450 1A2 (Homo sapiens, UniProt P05177); experiment: Inhibition of CYP1A2 (unknown origin)
T1 sequence (P05177 whole entry): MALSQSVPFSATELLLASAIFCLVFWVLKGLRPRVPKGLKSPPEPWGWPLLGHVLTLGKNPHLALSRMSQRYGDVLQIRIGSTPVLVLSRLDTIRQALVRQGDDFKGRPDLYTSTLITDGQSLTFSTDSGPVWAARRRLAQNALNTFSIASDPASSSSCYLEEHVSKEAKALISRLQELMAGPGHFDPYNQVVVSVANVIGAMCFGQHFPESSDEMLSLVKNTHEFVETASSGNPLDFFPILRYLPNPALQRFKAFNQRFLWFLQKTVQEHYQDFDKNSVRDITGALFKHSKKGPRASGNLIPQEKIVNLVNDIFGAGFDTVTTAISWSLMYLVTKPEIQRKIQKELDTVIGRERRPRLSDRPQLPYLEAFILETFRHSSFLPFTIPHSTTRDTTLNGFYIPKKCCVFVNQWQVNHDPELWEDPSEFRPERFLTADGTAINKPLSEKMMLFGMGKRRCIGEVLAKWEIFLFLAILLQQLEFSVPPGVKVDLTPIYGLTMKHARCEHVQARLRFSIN

- IC50 (Gamma-secretase [1]): 447 nM
Compound: COc1cc(-c2nc3n(n2)CCC[C@@H]3c2ccc(F)cc2C)ccc1-n1cnc(C)c1
- IC50 [2]: 794 nM

- IC50 (Gamma-secretase [1]): 93 nM
Compound: COc1cc(-c2nc3n(n2)CCCC3c2ccc(F)cc2C)ccc1-n1cnc(C)c1 (racemic)

- Kp at 4 h [4]: 0.22
- concentration at 4 h [5]: 2.7 µM
- concentration at 4 h [7]: 11.9 µM
- IC50 (Gamma-secretase [8]): 158 nM
Compound: COc1cc(C(=O)NCc2cccc(-c3ccccc3)c2)ccc1-n1cnc(C)c1
- inhibition in vivo at 30 mg/kg (Mus musculus [3]): 3%
- inhibition in vivo at 30 mg/kg (Mus musculus [6]): 12%

- IC50 (Gamma-secretase [1]): 2600 nM
Compound: COc1cc(C(=O)N[C@@H](C)c2ccc(F)cc2)ccc1-n1cnc(C)c1

- IC50 (Gamma-secretase [1]): 5750 nM
Compound: COc1cc(-c2nc(-c3ccc(F)cc3)nn2C)ccc1-n1cnc(C)c1

- Kp at 4 h [4]: 0.23
- IC50 (Cytochrome P450 3A4): > 10000 nM
- fraction unbound [10]: 0.085
- IC50 (Gamma-secretase [1]): 28 nM
- concentration at 4 h [5]: 2.8 µM
- metabolised at […], 1 µM [11]: 6%
- IC50 (Cytochrome P450 2C19): > 10000 nM
- IC50 (Cytochrome P450 2D6): > 10000 nM
- concentration at 8 h [14]: 19 µM
- IC50 (Cytochrome P450 2C9): 8510 nM
- fraction unbound [15]: 0.022
- concentration at 4 h [7]: 12.3 µM
- metabolised at […], 1 µM [17]: 10%
Compound: COc1nc(-c2nc3n(n2)CCC[C@H]3c2ccccc2C(F)(F)F)ccc1-n1cnc(C)c1
- inhibition in vivo at 20 mg/kg (Canis familiaris [9]): 50%
- Activity (Canis familiaris [12]): Non-toxic
- inhibition in vivo at 30 mg/kg (Mus musculus [6]): 62%
- Increase % at 30 mg/kg (Mus musculus [13]): 66%
- Activity (Canis familiaris [16]): 28%

- IC50 (Gamma-secretase [1]): 1290 nM
Compound: COc1cc(-c2nnc(-c3ccc(F)cc3)[nH]2)ccc1-n1cnc(C)c1

- IC50 (Gamma-secretase [1]): 620 nM
Compound: COc1cc(-c2nc(-c3ccc(F)cc3)n(C)n2)ccc1-n1cnc(C)c1

- Kp at 4 h [4]: 1.29
- IC50 (Gamma-secretase [1]): 24 nM
- concentration at 4 h [5]: 12.7 µM
- metabolised at […], 1 µM [11]: 7%
- concentration at 4 h [7]: 9.7 µM
- metabolised at […], 1 µM [17]: 13%
Compound: COc1cc(-c2nc3n(n2)CCC[C@H]3c2ccccc2C(F)(F)F)ccc1-n1cnc(C)c1
- IC50 [2]: > 10000 nM
- inhibition in vivo at 30 mg/kg (Mus musculus [6]): 46%
- Increase % at 30 mg/kg (Mus musculus [13]): 44%
- inhibition at 3 µM (hERG (KCNH2)): 11%

- IC50 (Gamma-secretase [1]): 850 nM
Compound: COc1cc(-c2nc(Cc3ccc(F)cc3)n(C)n2)ccc1-n1cnc(C)c1

- IC50 (Gamma-secretase [1]): 770 nM
Compound: COc1cc(-c2nc(C)n(-c3ccc(F)cc3)n2)ccc1-n1cnc(C)c1

- Kp at 4 h [4]: 0.5
- IC50 (Cytochrome P450 3A4): 6940 nM
- fraction unbound [10]: 0.027
- IC50 (Gamma-secretase [1]): 40 nM
- concentration at 4 h [5]: 4.8 µM
- metabolised at […], 1 µM [11]: 9%
- IC50 (Cytochrome P450 2C19): 9240 nM
- IC50 (Cytochrome P450 2D6): > 10000 nM
- IC50 (Cytochrome P450 2C9): 5660 nM
- IC50 (Cytochrome P450 1A2): > 10000 nM
- fraction unbound [15]: 0.0092
- concentration at 4 h [7]: 9.8 µM
- metabolised at […], 1 µM [17]: 41%
Compound: COc1cc(-c2nc3n(n2)CCC[C@H]3c2ccc(F)cc2C)ccc1-n1cnc(C)c1
- inhibition (Mus musculus [3]): inactive
- IC50 [2]: 7900 nM
- inhibition in vivo at 30 mg/kg (Mus musculus [6]): 49%
- Increase % at 30 mg/kg (Mus musculus [13]): 59%
- inhibition at 3 µM (hERG (KCNH2)): 28%

- IC50 (Gamma-secretase [1]): 220 nM
Compound: COc1cc(-c2nc3n(n2)CCCC3c2ccc(F)cc2)ccc1-n1cnc(C)c1 (racemic)

- Kp at 4 h [4]: 0.93
- IC50 (Cytochrome P450 3A4): 1100 nM
- IC50 (Gamma-secretase [1]): 71 nM
- concentration at 4 h [5]: 3.36 µM
- metabolised at […], 1 µM [11]: 6%
- IC50 (Cytochrome P450 2C19): 1520 nM
- IC50 (Cytochrome P450 2D6): > 10000 nM
- IC50 (Cytochrome P450 2C9): 8430 nM
- IC50 (Cytochrome P450 1A2): > 10000 nM
- concentration at 4 h [7]: 3.6 µM
- metabolised at […], 1 µM [17]: 5%
Compound: COc1cc(-c2nc3n(n2)CCO[C@H]3c2ccccc2C(F)(F)F)ccc1-n1cnc(C)c1
- IC50 [2]: > 10000 nM
- inhibition in vivo at 30 mg/kg (Mus musculus [6]): 22%
- Increase % at 30 mg/kg (Mus musculus [13]): 17%
- inhibition at 3 µM (hERG (KCNH2)): 12%
